Rows were chosen to be rich in hits. Some 3.7% of all compounds tested hit in one or more screens of this group.
Kir21 block: inhibitors of mouse Kir2.1 inward-rectifier potassium channel; P35561; HEK293-Kir2.1, FluxOR thallium flux fluorescence; active compounds read low; B-score at 10 µM; actives 0.85% (n = 310,000);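 active = fluorescence ratio B-score at or below minus 3 SD of library scores, with starting-brightness B-score within 2 SD, cut at about -4.2 in these data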;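 also: channel flux triggered by added potassium and thallium sulfate stimulus; B-score of peak minus minimum fluorescence over baseline after thallium stimulus; more negative B-score means stronger Kir2.1 block with less thallium influx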
KCNK9 block: human KCNK9 channel inhibition; Q9NPC2; HEK293 KCNK9, FluxOR thallium flux fluorescence; active compounds read low; B-score at 10 µM; actives 1.2% (n = 310,000); AID 488922;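 active = ratio B-score over 3 SD below the library mean, with starting fluorescence within 5 SD of its mean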;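 also: negative B-score means less thallium flux so channel inhibition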
Target sequence (Q9NPC2 whole entry, looked up): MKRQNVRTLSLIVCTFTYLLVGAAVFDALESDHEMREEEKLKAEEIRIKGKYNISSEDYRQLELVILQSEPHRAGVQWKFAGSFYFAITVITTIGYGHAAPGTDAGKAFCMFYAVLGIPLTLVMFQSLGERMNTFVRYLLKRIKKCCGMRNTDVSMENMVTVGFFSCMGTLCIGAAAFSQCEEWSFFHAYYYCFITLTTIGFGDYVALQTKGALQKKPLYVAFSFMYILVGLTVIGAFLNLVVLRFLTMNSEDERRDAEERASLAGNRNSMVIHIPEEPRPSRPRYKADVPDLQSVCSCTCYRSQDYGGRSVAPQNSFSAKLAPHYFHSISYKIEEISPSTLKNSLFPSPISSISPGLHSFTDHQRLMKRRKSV
KCNQ1 act: potentiators or activators of human KCNQ1 potassium channel | actives 0.35% (n = 310,000) | CHO-K1 KCNQ1, thallium flux FluxOR fluorescence; active compounds read high | B-score at 10 µM | AID 2648 | P51787;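 active = fluorescence ratio B-score, a plate-corrected score, at least three library SD, with initial intensity B-score within 5 SD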
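Assay system: CHO-K1 cells stably expressing KCNQ1. Medium: assay buffer for compound exposure, DMSO matched across wells. Timing: 37 °C overnight plating, 90-min dark dye load, 20-min compound pretreatment. Signal: kinetic FluxOR fluorescence, 10 s baseline plus 110 s post-stimulus.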
KCNK3 inh: human KCNK3 channel inhibition, primary screen; B-score at 10 µM; CHO-KCNK3 thallium flux, FluxOR fluorescence; active compounds read low; O14649; actives 0.84% (n = 340,000);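 active = B-score under library mean minus 4 SD, starting fluorescence ratio at most library mean plus 5 SD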;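 also: more negative B-score means stronger inhibition of thallium flux through KCNK3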
KCNQ1 block: human KCNQ1 channel inhibition. P51787. AID 2642. CHO-K1 KCNQ1, FluxOR thallium flux fluorescence; active compounds read high. B-score at 10 µM. actives 1.3% (n = 310,000);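 active = compounds whose thallium flux B-score, printed positive for inhibition, exceeds three library SD while starting fluorescence stays within three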;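 also: channel opened by potassium depolarization with thallium stimulus after 20 min compound exposure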
hERG protect: compounds protecting human hERG from proarrhythmic drug block. Q12809. CHO-hERG, FluxOR thallium flux, dofetilide IC70 present. activation (rescue from dofetilide block), less the hit threshold, % at 10 µM. actives 0.51% (n = 310,000). AID 1511;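 active = activation above the mean of controls blocked by dofetilide plus 5 SD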;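 also: thallium influx through hERG after potassium depolarization seen as dye fluorescence rise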
KCNK9 inh conf: human KCNK9 inhibitor confirmation; shares compounds with KCNK9 block; HEK293 KCNK9 cells, FluxOR thallium flux fluorescence; inhibition, % at 10 µM; actives 43% (n = 4,900);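 active = thallium signal inhibited by more than 5 SD of the compound-free buffer control wells, on both duplicate plates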;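 also: 0% = assay buffer control wells without compound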
Kir21 sel: tests whether KCNK9 modulators also affect mouse Kir2.1; inhibition, % at 10 µM; Kir2.1 cells, FluxOR thallium flux fluorescence; shares compounds with KCNK9 block; actives 4% (n = 4,900);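 active = thallium signal drop more than 5 SD beyond the mean of the no-compound control wells, seen in both duplicate plates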;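 also: signal is fluorescence rise after thallium addition divided by baseline fluorescence; plate controls were assay buffer only for no effect and full block by chlorpromazine control for full effect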
HEK293 Tl ctr: non-induced cell nonspecific activity of KCNK9 modulators; non-induced KCNK9-HEK293, FluxOR thallium flux; shares compounds with KCNK9 block; AID 492997; actives 40% (n = 4,900); inhibition, % at 10 µM;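 active = thallium signal drop beyond 5 SD of the untreated control mean, on both duplicate plates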;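 also: plate controls were buffer only IC0 wells for no effect and SID17386958 at its maximal inhibitory level for full effect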
An asterisk follows results filed as active.

What do the screens show for `COCC(=O)N1CCC2CC1c1c(-c3ccc(C(F)(F)F)cc3)cccc12` (stereo not drawn)?
KCNK3 inh: inactive

How did N#CC1=C2SCN(c3ccccc3)CN2C(=O)CC1c1cccs1 (stereo not drawn) do in these assays?
Kir21 block: 0.53; KCNK9 block: inactive; KCNQ1 act: inactive; KCNK3 inh: inactive; KCNQ1 block: inactive; hERG protect: -5

Results for COc1cnc(-c2ccccc2)nc1Oc1ccc(Cl)cc1C ?
Kir21 block: 0.15; KCNK9 block: inactive; KCNQ1 act: inactive; KCNK3 inh: inactive; KCNQ1 block: inactive; hERG protect: -11

What do the screens show for `COc1ccc(C2=NNC(=O)C2(C)Br)cc1` (stereo not drawn)?
KCNK3 inh: inactive

How did CN(CC1CCCN(CCc2cccc(C(F)(F)F)c2)C1)C(=O)c1cc2ccccc2o1 (stereo not drawn) do in these assays?
Kir21 block: -3.3; KCNK9 block: inactive; KCNQ1 act: inactive; KCNK3 inh: inactive; KCNQ1 block: inactive; hERG protect: -21; KCNK9 inh conf: inactive; Kir21 sel: inactive; HEK293 Tl ctr: inactive

Results for COC(=O)CCCC(=O)N1CCCC(C(=O)c2ccccc2SC)C1 (stereo not drawn) ?
Kir21 block: -0.2; KCNK9 block: inactive; KCNQ1 act: inactive; KCNK3 inh: inactive; KCNQ1 block: inactive; hERG protect: -8

Results for Cc1ccc(C(=O)NC(=S)N2CCN(c3ccccc3F)CC2)cc1 ?
Kir21 block: -0.12; KCNK9 block: inactive; KCNQ1 act: inactive; KCNK3 inh: inactive; KCNQ1 block: inactive; hERG protect: -9

How did O=C(CSCc1ccc(Br)cc1)NCCc1ccccc1 do in these assays?
Kir21 block: -4.8*; KCNK9 block: inactive; KCNQ1 act: inactive; KCNK3 inh: inactive; KCNQ1 block: inactive; hERG protect: -9; KCNK9 inh conf: inactive; Kir21 sel: inactive; HEK293 Tl ctr: inactive

How did CC1CCN(CCCn2c(=S)[nH]c3ccccc3c2=O)CC1 do in these assays?
Kir21 block: 1.9; KCNK9 block: inactive; KCNQ1 act: inactive; KCNK3 inh: inactive; KCNQ1 block: inactive; hERG protect: -6

Results for C=CCOc1ccc(/C=C2\SC(N3CCCCC3)=NC2=O)cc1 ?
Kir21 block: 0.85; KCNK9 block: inactive; KCNQ1 act: inactive; KCNK3 inh: inactive; KCNQ1 block: inactive; hERG protect: -5

Results for N/C(=N\OC(=O)CCCc1ccccc1)c1ccccc1Cl ?
Kir21 block: 0.02; KCNK9 block: inactive; KCNQ1 act: inactive; KCNK3 inh: inactive; KCNQ1 block: inactive; hERG protect: -8

How did COc1cccc(CN2CC(C(=O)NCCN3CCOC3=O)CCC2=O)c1 (stereo not drawn) do in these assays?
Kir21 block: -0.56; KCNK9 block: inactive; KCNQ1 act: inactive; KCNK3 inh: inactive; KCNQ1 block: inactive; hERG protect: -4

Results for CCOC(=O)c1ccc(N/C(=N\S(=O)(=O)c2ccccc2C)c2ccccc2)cc1 ?
Kir21 block: -0.07; KCNK9 block: -8.4*; KCNQ1 act: inactive; KCNK3 inh: inactive; KCNQ1 block: inactive; hERG protect: -18; KCNK9 inh conf: 39%*; Kir21 sel: inactive; HEK293 Tl ctr: 28%*

Results for Cc1cc(C)c(OCCCCN(C)C)c(Br)c1 ?
Kir21 block: -2.5; KCNK9 block: inactive; KCNQ1 act: inactive; KCNK3 inh: inactive; KCNQ1 block: inactive; hERG protect: -5

Results for CC(C)CN1C(=O)C(=Nc2cccnc2)c2ccccc21 ?
Kir21 block: -1.3; KCNK9 block: inactive; KCNQ1 act: inactive; KCNK3 inh: inactive; KCNQ1 block: inactive; hERG protect: -9

How did S=C(NCCc1ccccc1)NC1CCCCCC1 do in these assays?
Kir21 block: 0.69; KCNK9 block: inactive; KCNQ1 act: inactive; KCNK3 inh: inactive; KCNQ1 block: inactive; hERG protect: -14

How did COc1ccccc1-c1nnc(SC(C)C(=O)Nc2ccc(C(N)=O)cc2)o1 (stereo not drawn) do in these assays?
Kir21 block: 0.36; KCNK9 block: inactive; KCNQ1 act: inactive; KCNK3 inh: inactive; KCNQ1 block: inactive; hERG protect: -18

How did Cc1ccc(C(=O)OCN2C(=O)c3ccccc3C2=O)cc1S(=O)(=O)N1CCOCC1 do in these assays?
Kir21 block: 0.25; KCNK9 block: inactive; KCNQ1 act: inactive; KCNK3 inh: inactive; KCNQ1 block: inactive; hERG protect: -12

What do the screens show for `Cn1cnnc1SCC(=O)NNC(=O)c1ccc([N+](=O)[O-])cc1`?
KCNK3 inh: inactive

How did COc1ccc(NC(=O)C23CC4CC(C2)CC(c2ccccc2)(C4)C3)c(OC)c1 do in these assays?
Kir21 block: 0.35; KCNK9 block: inactive; KCNQ1 act: inactive; KCNK3 inh: inactive; KCNQ1 block: inactive; hERG protect: -2; KCNK9 inh conf: inactive; Kir21 sel: inactive; HEK293 Tl ctr: inactive

Results for Cc1ccc(NC(=O)CN2CCc3cc4c(cc3C2C)OCCCO4)cc1C (stereo not drawn) ?
Kir21 block: 0.24; KCNK9 block: inactive; KCNQ1 act: inactive; KCNK3 inh: inactive; KCNQ1 block: inactive; hERG protect: -11; KCNK9 inh conf: inactive; Kir21 sel: inactive; HEK293 Tl ctr: 31%*

What do the screens show for `C[C@H](CO)N1C[C@H](C)[C@@H](CN(C)S(=O)(=O)c2ccc(F)cc2)Oc2c(NS(=O)(=O)c3ccccc3)cccc2C1=O`?
KCNK3 inh: inactive

Screening data (PubChem BioAssay)
